Screening results: PubChem BioAssay, SRMLSC
This is one part of a sample in which hits are shown more often than they occur.
bCat KO growth = beta-catenin-lacking colon tumor cell growth suppression; HCT116 beta-catenin knockout viability, CellTiter-Glo, 60 h; hits give low values; viability, % at 10 µM; 140,000 compounds, 1.5% hits;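 active = viability at or under a set limit, the compound median less 4 SD, cut at about 6% in these data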;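 note: 0% = Hyamine 1622 control at 20 µM and 100% = untreated cell control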
Fibroblast inh = blocks proliferation of human lung fibroblasts | LL 47 human lung fibroblast viability, ATP luminescence; hits give low values | viability, % at 10 µM | 85,000 compounds, 1.1% hits;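 active = viability at or below 50% in the single dose screen; inactive = viability above 50%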;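 note: compound exposure lasted 72 h before the ATP readout; 100% = median luminescence of untreated cell-only wells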
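Test system: LL 47 human lung fibroblasts / Quantity: 1,150 cells in each well / Medium: IMEM growth medium with 15% fetal bovine serum / Incubation: 72 h compound exposure at 37 °C after overnight plating / Detection: CellTiter-Glo luminescence measuring cellular ATP / Read-out: % viability versus median cells-only luminescence / Benchmarks: cell-only wells, no compound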
HUVEC prolif 384 = inhibitors of human endothelial cell proliferation | HUVEC proliferation, CellTiter-Glo luminescence, 72 h; hits give low values | viability, % at 10 µM (by protocol) | 86,000 compounds, 1.1% hits;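 active = viability at or below 30%; inactive = viability above 30%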;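 note: 100% = median luminescence of DMSO-only cell control wells on each plate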
H69AR inhibit = blocks growth of human H69AR lung tumor cells; H69AR lung tumor viability, ATP luminescence, 72 h; hits give low values; viability, % at 10 µM; 85,000 compounds, 6% hits; AID 598;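 active = viability at or below 40%; inactive = viability above 40%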;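 note: multidrug resistant small cell line overexpressing MRP-1 efflux transporter; 100% = mean luminescence of untreated control wells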
HCT116 PTEN-null = PTEN-deleted cell growth suppression; HCT116 PTEN-null viability, CellTiter-Glo, 60 h; hits give low values; viability, % at 10 µM; 140,000 compounds, 1.2% hits; AID 827;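 active = viability at or below a set limit, 4 SD under the median of all tested compounds, cut at about 3.7% in these data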;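 note: PTEN knockout HCT116 line with beta catenin targeted HCT116 as companion control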
* marks the source's active call; other numbers are inactive results; . = no result given.

SMILES	bCat KO growth	Fibroblast inh	HUVEC prolif 384	H69AR inhibit	HCT116 PTEN-null
CC1=CC(=NOC(=O)c2cccc([N+](=O)[O-])c2)C=C(C)C1=O	9	91	96	74	27
Cc1cc(C)c2oc(-c3ccc(Cl)c(NC(=O)c4ccc(C#N)cc4F)c3)nc2c1	56	20*	57	22*	64
C=CCSc1nc(N)c(C#N)c(-c2ccccc2)c1C#N	99	85	88	88	100
CC(NC(=O)c1ccccc1)c1nc2ccccc2n1Cc1ccc(C#N)cc1 (stereo not drawn)	78	93	102	70	89
Cc1ccc2nc(C3CCN(S(=O)(=O)c4ccc5ccccc5c4)CC3)[nH]c2c1	60	82	62	8.0*	69
O=C(CSc1nnnn1-c1ccccc1)CC(=O)Nc1ccc(Cl)cc1	84	83	64	17*	82
O=S(=O)(c1ccc2c(c1)nc(COc1ccc(Cl)cc1)n2CC1CCCO1)N1CCOCC1 (stereo not drawn)	18	5.7*	67	5.8*	20
CC(=O)Nc1ccc(S(=O)(=O)Nc2nc3ccccc3nc2Nc2ccc3ccccc3c2)cc1	78	.	.	.	73
COc1ccc(-c2nn(-c3ccccc3)cc2/C=N/N=C(N)N)cc1OC	1.6*	.	.	.	1.2*
Cn1c(-[n+]2c(-c3ccccc3)cc(-c3ccccc3)cc2-c2ccccc2)nc2c([N+](=O)[O-])cccc21	59	.	.	.	32
CC(C)(C)C(=O)Nc1ccc2c(c1)-c1cc(NC(=O)C(C)(C)C)ccc1C2	60	.	.	.	55
CCCCN(C)C/C(O)=C(\C#N)c1nc(-c2ccccc2)cs1	102	96	82	39*	92
N#CC1=C(N)Oc2cc(O)ccc2C1c1ccncc1 (stereo not drawn)	94	100	95	85	82
Cc1nn(-c2cc(N3CCOCC3)ccc2[N+](=O)[O-])c(=O)c2ccccc12	98	96	91	101	98
CCOC(=O)/C(C#N)=C1/C=CN(c2ccc(C)cc2)C=N1	102	104	88	72	103
C=C(C(=O)c1ccccc1)C(C)CC(=O)c1ccccc1 (stereo not drawn)	2.1*	.	.	.	1.5*
O=C1C2CC=CCC2C(=O)N1c1ccc(NCCc2ccccc2F)c([N+](=O)[O-])c1 (stereo not drawn)	90	.	.	.	98
CCOC(=O)C1=C(C)N=c2s/c(=C3/C(=O)Nc4ccccc43)c(=O)n2C1c1ccc(C)cc1 (stereo not drawn)	106	88	3.2*	1.8*	91
O=c1nccc(NCc2ccco2)[nH]1	90	107	107	103	94
CCOc1cc(-c2nnc(-c3ccco3)o2)cc(OCC)c1OCC	80	.	.	.	87
NC(=O)c1oc2ccccc2c1NC(=O)c1nc2ccccc2s1	86	95	91	91	82
COc1ccc(N(C(=O)c2ccco2)S(=O)(=O)c2cc(Cl)c(Cl)cc2Cl)cc1	43	97	68	20*	34
Cc1cc2c3c(c1)C1(C(=O)N3C(C)(C)CC2C)C(C#N)=C(N)Oc2n[nH]c(C)c21 (stereo not drawn)	27	93	74	20*	27
CC/C(=C\C1CCCCC1)C(NP(=O)(c1ccccc1)c1ccccc1)c1ccccc1 (stereo not drawn)	5.6*	.	.	.	4
COc1ccc(NC(=O)COC(=O)c2cc(OC)c(OC)cc2NC(=O)c2ccco2)cc1OC	109	.	.	.	99
SMILES	bCat KO growth	Fibroblast inh	HUVEC prolif 384	H69AR inhibit	HCT116 PTEN-null
CCN(CC)C(=O)c1cccc2c1C(=O)c1ccccc1-2	94	96	104	92	97
CCOc1ccc(CNCc2cccnc2)cc1	88	99	93	105	107
CCCCNc1ncnc2c1cnn2-c1ccc(C)cc1C	88	92	97	37*	98
O=C(c1ccco1)n1nc(-c2ccc(Cl)cc2)nc1NCc1ccco1	67	82	41	36*	79
CC(C)N(C(=O)CSc1nn2c(=O)c(C(C)(C)C)nnc2s1)c1ccccc1	73	.	66	14*	68
O=C(Nc1nnc(-c2ccc3c(c2)CCCC3)o1)c1ccc(Cl)cc1Cl	50	89	29*	52	52
Cc1nc2cc(N3CCOCC3)c(NC(=O)C3CC3)cc2c(=O)n1Cc1ccccc1	.	103	95	100	.
O=C(CSCC(=O)Nc1ccc2ccccc2c1)NCc1ccccc1	101	.	.	.	93
Cc1nn2c(NCC(C)C)c3c(nc2c1-c1ccccc1)CCC3	92	88	101	34*	83
Cc1cc2ccccc2n1CCNC(=O)COc1ccccc1	89	108	97	89	96
Cc1ccc(C(=O)CC(=O)c2cc(Cl)ccc2O)cc1	66	30*	9.4*	5.2*	64
